Measurements: ChEMBL document CHEMBL4270565, “Design, synthesis and antimicrobial evaluation of propylene-tethered ciprofloxacin-isatin hybrids” (Eur J Med Chem, 2018)
In brackets after ≈: the same amount, converted by molar mass.

Test system: Staphylococcus epidermidis
Test: Potency index, ratio of ciprofloxacin MIC90 to compound MIC90 for methicillin-sensitive Staphylococcus epidermidis ATCC 12228
Format: functional
Details: not given

Compound | Ratio
CO/N=C1\C(=O)N(CCCN2CCN(c3cc4c(cc3F)c(=O)c(C(=O)O)cn4C3CC3)CC2)c2ccc(C)cc21 | 2 - 64

Test system: Enterococcus faecalis
Test: Potency index, ratio of ciprofloxacin MIC90 to compound MIC90 for Enterococcus faecalis ATCC 51299
Format: functional
Details: not given

Compound | Ratio
CO/N=C1\C(=O)N(CCCN2CCN(c3cc4c(cc3F)c(=O)c(C(=O)O)cn4C3CC3)CC2)c2ccc(C)cc21 | 2 - 64

Test system: not listed separately
Test: AUC (0 to infinity) in ICR mouse at 50 mg/kg, po administered as single dose by HPLC analysis
Format: ADME, organism-based
Set-up: dose 50 mg/kg, route oral, time infinity
Details: in vivo
Summary of the method: (§1)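 Mice (3 per group), fasted overnight, given a single oral dose of 50 mg/kg as a suspension in 0.5% CMC. Jugular vein blood taken at 0.25, 0.5, 1, 2, 4, 6, 8 and 24 h. Serum proteins precipitated with acetonitrile and centrifuged; the dried supernatant was redissolved in acetonitrile for HPLC. PK parameters were derived directly from the concentration–time data.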

Compound | AUC(0-inf) [ng·h/mL]
CO/N=C1\C(=O)N(CCCN2CCN(c3cc4c(cc3F)c(=O)c(C(=O)O)cn4C3CC3)CC2)c2ccc(C)cc21 | 2860

Test system: Mycobacterium tuberculosis
Test: Antimycobacterial activity against Mycobacterium tuberculosis H37Rv after 7 days
Format: functional
Details: 168 h
Summary of the method: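 Rapid direct susceptibility test in 48-well plates. Two-fold dilutions of compound from DMSO stocks were mixed with an equal volume of bacterial suspension. Medium-only wells served as growth controls and water-only wells as no-growth controls. Plates were sealed and held at 37 C in a humid box, and controls were checked at 3 days. MIC (90% growth inhibition) was read visually by high-magnification observation of the cells and re-read at 7 days.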

Compound | MIC90 [µg/mL]
CO/N=C1\C(=O)N(CCCN2CCN(c3cc4c(cc3F)c(=O)c(C(=O)O)cn4C3CC3)CC2)c2ccc(C)cc21 | 0.78 (≈ 1.39 µM)

Test system: Enterobacter cloacae
Test: Antibacterial activity against Enterobacter cloacae ATCC 43560 after 18 to 24 hrs by two-fold serial dilution method
Format: functional
Details: not given

Compound | MIC90 [µg/mL]
CO/N=C1\C(=O)N(CCCN2CCN(c3cc4c(cc3F)c(=O)c(C(=O)O)cn4C3CC3)CC2)c2ccc(C)cc21 | ≤ 0.03

Test system: Proteus mirabilis
Test: Antibacterial activity against Proteus mirabilis 13-1 after 18 to 24 hrs by two-fold serial dilution method
Format: functional
Details: not given
Summary of the method: (§2)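 Agar two-fold dilution MIC. Compounds were dissolved in 0.1 N NaOH and water, then serially diluted in melted Mueller-Hinton agar, with top concentrations starting at 128. Plates were inoculated at about 10 cfu and incubated at 35 °C for 18–24 h. MIC was taken as the lowest concentration giving 90% inhibition of growth.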

Compound | MIC90 [µg/mL]
CO/N=C1\C(=O)N(CCCN2CCN(c3cc4c(cc3F)c(=O)c(C(=O)O)cn4C3CC3)CC2)c2ccc(C)cc21 | ≤ 0.03

Test system: Proteus vulgaris
Test: Antibacterial activity against Proteus vulgaris ATCC 29905 after 18 to 24 hrs by two-fold serial dilution method
Format: functional
Details: not given
Summary of the method: as §2

Compound | MIC90 [µg/mL]
CO/N=C1\C(=O)N(CCCN2CCN(c3cc4c(cc3F)c(=O)c(C(=O)O)cn4C3CC3)CC2)c2ccc(C)cc21 | ≤ 0.03

Test system: Citrobacter freundii
Test: Antibacterial activity against extended-spectrum beta-lactamase harboring Citrobacter freundii ATCC 43864 after 18 to 24 hrs by two-fold serial dilution method
Format: functional
Details: not given
Summary of the method: (§3)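 Agar two-fold serial dilution in Mueller-Hinton agar. Strains came from the Chinese Center for Disease Control and Prevention. Compounds were dissolved in 0.1 N NaOH and water, then diluted in melted agar to final levels stepping down from 128. Plates were inoculated with bacterial cfu and incubated at 35 C for 18–24 h. MIC is the lowest concentration giving 90% growth inhibition.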

Compound | MIC90 [µg/mL]
CO/N=C1\C(=O)N(CCCN2CCN(c3cc4c(cc3F)c(=O)c(C(=O)O)cn4C3CC3)CC2)c2ccc(C)cc21 | ≤ 0.03

Test system: Enterococcus faecalis
Test: Antibacterial activity against Enterococcus faecalis ATCC 51299 after 18 to 24 hrs by two-fold serial dilution method
Format: functional
Details: not given
Summary of the method: as §2

Compound | MIC90 [µg/mL]
CO/N=C1\C(=O)N(CCCN2CCN(c3cc4c(cc3F)c(=O)c(C(=O)O)cn4C3CC3)CC2)c2ccc(C)cc21 | 0.5 (≈ 0.89 µM)

Test system: Staphylococcus aureus
Test: Antibacterial activity against methicillin-sensitive Staphylococcus aureus ATCC 29213 after 18 to 24 hrs by two-fold serial dilution method
Format: functional
Details: not given
Summary of the method: as §3

Compound | MIC90 [µg/mL]
CO/N=C1\C(=O)N(CCCN2CCN(c3cc4c(cc3F)c(=O)c(C(=O)O)cn4C3CC3)CC2)c2ccc(C)cc21 | 0.06 (≈ 0.107 µM)

Test system: Enterococcus faecalis
Test: Potency index, ratio of ciprofloxacin MIC90 to compound MIC90 for Enterococcus faecalis ATCC 29212
Format: functional
Details: not given

Compound | Ratio
CO/N=C1\C(=O)N(CCCN2CCN(c3cc4c(cc3F)c(=O)c(C(=O)O)cn4C3CC3)CC2)c2ccc(C)cc21 | 2 - 64

Test system: Staphylococcus aureus
Test: Antibacterial activity against methicillin-resistant Staphylococcus aureus ATCC 33591 after 18 to 24 hrs by two-fold serial dilution method
Format: functional
Details: not given
Summary of the method: as §3

Compound | MIC90 [µg/mL]
CO/N=C1\C(=O)N(CCCN2CCN(c3cc4c(cc3F)c(=O)c(C(=O)O)cn4C3CC3)CC2)c2ccc(C)cc21 | 0.06 (≈ 0.107 µM)

Test system: Providencia rettgeri
Test: Antibacterial activity against Providencia rettgeri ATCC 31052 after 18 to 24 hrs by two-fold serial dilution method
Format: functional
Details: not given
Summary of the method: as §2

Compound | MIC90 [µg/mL]
CO/N=C1\C(=O)N(CCCN2CCN(c3cc4c(cc3F)c(=O)c(C(=O)O)cn4C3CC3)CC2)c2ccc(C)cc21 | ≤ 0.03

Test system: Acinetobacter calcoaceticus
Test: Antibacterial activity against Acinetobacter calcoaceticus ATCC 19606 after 18 to 24 hrs by two-fold serial dilution method
Format: functional
Details: not given
Summary of the method: as §2

Compound | MIC90 [µg/mL]
CO/N=C1\C(=O)N(CCCN2CCN(c3cc4c(cc3F)c(=O)c(C(=O)O)cn4C3CC3)CC2)c2ccc(C)cc21 | 0.25 (≈ 0.445 µM)

Test system: not listed separately
Test: Cmax in ICR mouse at 50 mg/kg, po administered as single dose by HPLC analysis
Format: ADME, organism-based
Set-up: dose 50 mg/kg, route oral
Details: in vivo
Summary of the method: as §1

Compound | Cmax [ng/mL]
CO/N=C1\C(=O)N(CCCN2CCN(c3cc4c(cc3F)c(=O)c(C(=O)O)cn4C3CC3)CC2)c2ccc(C)cc21 | 832

Test system: Escherichia coli
Test: Antibacterial activity against extended-spectrum beta-lactamase deficient Escherichia coli ATCC 25922 after 18 to 24 hrs by two-fold serial dilution method
Format: functional
Details: not given
Summary of the method: as §2

Compound | MIC90 [µg/mL]
CO/N=C1\C(=O)N(CCCN2CCN(c3cc4c(cc3F)c(=O)c(C(=O)O)cn4C3CC3)CC2)c2ccc(C)cc21 | ≤ 0.03

Test system: Enterococcus faecalis
Test: Potency index, ratio of levofloxacin MIC90 to compound MIC90 for Enterococcus faecalis ATCC 29212
Format: functional
Details: not given

Compound | Ratio
CO/N=C1\C(=O)N(CCCN2CCN(c3cc4c(cc3F)c(=O)c(C(=O)O)cn4C3CC3)CC2)c2ccc(C)cc21 | 2 - 64

Test system: Serratia marcescens
Test: Antibacterial activity against Serratia marcescens ATCC 21074 after 18 to 24 hrs by two-fold serial dilution method
Format: functional
Details: not given
Summary of the method: as §2

Compound | MIC90 [µg/mL]
CO/N=C1\C(=O)N(CCCN2CCN(c3cc4c(cc3F)c(=O)c(C(=O)O)cn4C3CC3)CC2)c2ccc(C)cc21 | 0.06 (≈ 0.107 µM)

Test system: not listed separately
Test: Half life in mouse microsomes
Format: ADME, Microsome
Details: not given

Compound | half-life [min]
CO/N=C1\C(=O)N(CCCN2CCN(c3cc4c(cc3F)c(=O)c(C(=O)O)cn4C3CC3)CC2)c2ccc(C)cc21 | 17
